From ChEMBL document CHEMBL2010745, “Optimization of the First Selective Steroid-11β-hydroxylase (CYP11B1) Inhibitors for the Treatment of Cortisol Dependent Diseases” (ACS Med Chem Lett, 2011)

Experiments:
Homo sapiens = organism: Homo sapiens; experiment: Selectivity ratio of IC50 for human CYP11B2 to IC50 for human CYP11B1
CYP19 (aromatase) = target: T1, CYP19 (aromatase) (Homo sapiens, UniProt P11511); experiment: Inhibition of CYP19 in human placental microsomes using [1beta-3H]androstenedione as substrate at 0.5 uM; settings: probe [1beta-3H]androstenedione
T1 sequence (P11511 whole entry): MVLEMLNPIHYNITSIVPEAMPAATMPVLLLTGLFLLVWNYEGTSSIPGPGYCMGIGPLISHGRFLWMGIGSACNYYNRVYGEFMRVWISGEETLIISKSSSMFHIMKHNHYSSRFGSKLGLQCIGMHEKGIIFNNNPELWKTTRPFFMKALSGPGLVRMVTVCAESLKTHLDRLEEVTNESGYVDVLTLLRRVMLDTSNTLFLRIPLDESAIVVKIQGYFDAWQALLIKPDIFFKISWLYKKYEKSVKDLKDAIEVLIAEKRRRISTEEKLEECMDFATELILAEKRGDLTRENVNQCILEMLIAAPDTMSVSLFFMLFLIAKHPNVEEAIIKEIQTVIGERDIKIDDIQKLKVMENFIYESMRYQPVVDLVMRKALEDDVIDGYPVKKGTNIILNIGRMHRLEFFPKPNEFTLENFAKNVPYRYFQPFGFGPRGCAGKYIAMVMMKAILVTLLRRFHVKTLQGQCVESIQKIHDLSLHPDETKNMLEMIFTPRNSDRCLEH

CYP17 = target: T2, CYP17 (Homo sapiens, UniProt P05093); experiment: Inhibition of human recombinant CYP17 expressed in Escherichia coli using progesterone as substrate at 2 uM; settings: probe progesterone
T2 sequence (P05093 whole entry): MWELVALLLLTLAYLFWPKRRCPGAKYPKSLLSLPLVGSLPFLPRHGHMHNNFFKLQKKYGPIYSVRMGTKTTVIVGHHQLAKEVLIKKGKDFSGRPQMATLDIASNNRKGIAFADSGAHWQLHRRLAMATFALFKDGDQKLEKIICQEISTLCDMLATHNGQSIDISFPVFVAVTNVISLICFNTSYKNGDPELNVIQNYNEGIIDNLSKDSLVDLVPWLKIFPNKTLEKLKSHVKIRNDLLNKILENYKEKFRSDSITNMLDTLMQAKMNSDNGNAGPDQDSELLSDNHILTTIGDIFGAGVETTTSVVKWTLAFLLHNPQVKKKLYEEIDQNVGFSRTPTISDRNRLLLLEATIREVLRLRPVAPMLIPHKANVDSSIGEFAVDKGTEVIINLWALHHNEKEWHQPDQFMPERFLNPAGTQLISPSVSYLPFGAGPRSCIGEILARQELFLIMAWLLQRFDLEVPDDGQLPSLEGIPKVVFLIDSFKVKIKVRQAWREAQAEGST
How it was run: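 Recombinantly expressed human CYP17 with progesterone as substrate. Inhibition is reported as percent at an inhibitor concentration of 2.0 μM.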

[1] = target: T3, Cytochrome P450 11B2, mitochondrial (Homo sapiens, UniProt P19099); experiment: Inhibition of human CYP11B2 expressed in hamster V79 MZ cells using [3H] 11 deoxycorticosterone as substrate by HPLC radioflow detector; type: cell-based
T3 sequence (P19099 whole entry): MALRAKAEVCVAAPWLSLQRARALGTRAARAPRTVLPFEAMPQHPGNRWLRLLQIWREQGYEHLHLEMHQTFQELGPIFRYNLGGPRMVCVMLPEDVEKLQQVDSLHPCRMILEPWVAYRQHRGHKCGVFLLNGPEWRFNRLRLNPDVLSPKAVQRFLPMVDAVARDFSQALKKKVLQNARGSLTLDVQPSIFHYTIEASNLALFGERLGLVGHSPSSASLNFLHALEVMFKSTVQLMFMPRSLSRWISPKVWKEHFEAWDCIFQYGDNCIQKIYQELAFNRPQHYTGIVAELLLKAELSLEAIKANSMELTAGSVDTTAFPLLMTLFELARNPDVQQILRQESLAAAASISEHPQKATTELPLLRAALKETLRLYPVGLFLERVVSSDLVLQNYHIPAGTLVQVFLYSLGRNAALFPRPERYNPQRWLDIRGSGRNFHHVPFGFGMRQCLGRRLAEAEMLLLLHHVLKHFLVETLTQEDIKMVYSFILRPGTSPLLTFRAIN

[2] = target: T4, Cytochrome P450 11B1, mitochondrial (Homo sapiens, UniProt P15538); experiment: Inhibition of human CYP11B1 expressed in hamster V79 MZ cells using [3H] 11 deoxycorticosterone as substrate by HPLC radioflow detector; type: cell-based
T4 sequence (P15538 whole entry): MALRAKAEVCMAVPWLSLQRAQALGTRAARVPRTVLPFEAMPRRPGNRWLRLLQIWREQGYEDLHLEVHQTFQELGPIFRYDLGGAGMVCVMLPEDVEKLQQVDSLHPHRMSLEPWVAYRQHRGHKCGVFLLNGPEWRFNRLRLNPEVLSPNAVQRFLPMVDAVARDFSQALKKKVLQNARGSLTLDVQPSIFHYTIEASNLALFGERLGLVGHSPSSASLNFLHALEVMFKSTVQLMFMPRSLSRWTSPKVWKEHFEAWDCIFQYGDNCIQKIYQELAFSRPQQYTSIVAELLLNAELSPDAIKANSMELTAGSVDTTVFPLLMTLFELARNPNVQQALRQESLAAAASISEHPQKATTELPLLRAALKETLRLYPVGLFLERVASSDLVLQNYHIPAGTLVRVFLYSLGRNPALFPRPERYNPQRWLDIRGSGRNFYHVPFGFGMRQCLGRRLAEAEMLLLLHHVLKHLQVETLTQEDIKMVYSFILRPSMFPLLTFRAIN

[3] = target: T3, Cytochrome P450 11B2, mitochondrial; experiment: Inhibition of human CYP11B2 expressed in hamster V79 MZ cells using [3H] 11 deoxycorticosterone as substrate at 500 nM by HPLC radioflow detector; type: cell-based; settings: v79, 0.5 µM

| Structure (SMILES) | Ratio IC50 (Homo sapiens) | inhibition at 0.5 µM (CYP19 (aromatase)) [%] | inhibition at 2 µM (CYP17) [%] | IC50 [1] [nM] | IC50 [2] [nM] | inhibition (INH) [3] |
| --- | --- | --- | --- | --- | --- | --- |
| c1ccc2cc(-c3ccc(Cn4ccnc4)cn3)ccc2c1 | 3.2 | – | – | – | – | – |
| c1csc(-c2ccc(Cn3ccnc3)cn2)c1 | 17 | < 10 | < 10 | – | – | – |
| c1cn(Cc2ccc(-c3ccoc3)nc2)cn1 | 37 | < 10 | < 10 | – | – | – |
| c1cncc(-c2ccc(Cn3ccnc3)cn2)c1 | 8 | – | – | – | – | – |
| Cc1ccc(-c2ccc(Cn3ccnc3)cn2)cc1N | – | < 10 | < 10 | > 1000 | – | – |
| Brc1ccc(Cn2ccnc2)cn1 | – | – | – | > 1000 | – | – |
| O=Cc1ccc(-c2ccc(Cn3ccnc3)cn2)s1 | 16 | 19 | < 10 | – | – | – |
| N#Cc1ccc(-c2ccc(Cn3ccnc3)cn2)cc1 | – | – | – | > 1000 | – | – |
| COc1ccc(-c2ccc(Cn3ccnc3)cn2)cc1 | – | < 10 | < 10 | > 1000 | – | – |
| COc1ccc(-c2ccc(Cn3ccnc3)cn2)cc1OC | – | < 10 | < 10 | > 1000 | > 1000 | – |
| c1ccc2c(-c3ccc(Cn4ccnc4)cn3)cncc2c1 | 10 | – | – | – | – | – |
| c1ccc(-c2ccc(Cn3ccnc3)cn2)cc1 | 18 | – | – | – | – | – |
| c1cc(Cn2ccnc2)ccn1 | – | – | – | > 1000 | – | – |
| c1ccc2sc(-c3ccc(Cn4ccnc4)cn3)cc2c1 | 1 | – | – | – | – | – |
| Fc1cccc(-c2ccc(Cn3ccnc3)cn2)c1 | – | < 10 | < 10 | > 1000 | – | – |
| Oc1ccc(-c2ccc(Cn3ccnc3)cn2)cc1F | 14 | – | – | – | – | – |
| Clc1ccc(-c2ccc(Cn3ccnc3)cn2)s1 | 2.6 | 30 | – | – | – | – |
| COc1ccc(-c2ccc(Cn3ccnc3)cn2)cn1 | – | – | – | > 1000 | > 1000 | – |
| Nc1cccc(-c2ccc(Cn3ccnc3)cn2)c1 | 31 | < 10 | < 10 | – | – | – |
| c1ccc2c(-c3ccc(Cn4ccnc4)cn3)cccc2c1 | 49 | < 10 | < 10 | – | – | – |
| COc1ccccc1-c1ccc(Cn2ccnc2)cn1 | 26 | < 10 | < 10 | – | – | – |
| Brc1ncccc1Cn1ccnc1 | 15 | < 10 | < 10 | – | – | – |

| Structure (SMILES) | Ratio IC50 (Homo sapiens) | inhibition at 0.5 µM (CYP19 (aromatase)) [%] | inhibition at 2 µM (CYP17) [%] | IC50 [1] [nM] | IC50 [2] [nM] | inhibition (INH) [3] |
| --- | --- | --- | --- | --- | --- | --- |
| N#Cc1cccc(-c2ccc(Cn3ccnc3)cn2)c1 | – | – | – | > 1000 | – | – |
| c1cn(Cc2ccc(-c3cncnc3)nc2)cn1 | – | – | – | – | – | Not Active |
| c1cncc(Cn2ccnc2)c1 | – | – | – | > 1000 | – | – |
| c1coc(-c2cc(Cn3ccnc3)cnc2-c2ccco2)c1 | 29 | – | – | – | – | – |
| N#Cc1ncccc1Cn1ccnc1 | – | – | – | > 1000 | – | – |
| Clc1ncc(Cn2ccnc2)cc1Br | 3.4 | – | – | – | – | – |
| Fc1ccc(-c2ccc(Cn3ccnc3)cn2)cc1 | 10 | < 10 | < 10 | – | – | – |
| Nc1ccc(-c2ccc(Cn3ccnc3)cn2)cc1 | 5 | < 10 | < 10 | – | – | – |
| c1coc(-c2ccc(Cn3ccnc3)cn2)c1 | 31 | < 10 | < 10 | – | – | – |
| c1csc(-c2ncccc2Cn2ccnc2)c1 | 16 | < 10 | < 10 | – | – | – |
| c1ccc(-c2cc(Cn3ccnc3)cnc2-c2ccccc2)cc1 | 2.4 | < 10 | < 10 | – | – | – |
| c1ccc2c(-c3ccc(Cn4ccnc4)cn3)csc2c1 | 29 | < 10 | < 10 | – | – | – |
| Clc1ncc(Cn2ccnc2)cc1-c1cccs1 | 6 | < 10 | < 10 | 416 | 73 | – |
| O=Cc1ccc(-c2ccc(Cn3ccnc3)cn2)cc1 | – | < 10 | < 10 | > 1000 | – | – |
| c1cc(-c2ccc(Cn3ccnc3)cn2)ccn1 | 3.5 | – | – | – | – | – |
| Nc1ccccc1-c1ccc(Cn2ccnc2)cn1 | 21 | < 10 | < 10 | – | – | – |
| Fc1ccc(-c2ccc(Cn3ccnc3)cn2)cc1F | 5 | < 10 | < 10 | – | – | – |
| c1ccc(N(c2ccccc2)c2ccc(-c3ccc(Cn4ccnc4)cn3)cc2)cc1 | – | < 10 | < 10 | – | – | Not Active |
| Fc1ccccc1-c1ccc(Cn2ccnc2)cn1 | 24 | < 10 | < 10 | – | – | – |
| c1ccc2oc(-c3ccc(Cn4ccnc4)cn3)cc2c1 | – | – | – | > 1000 | – | – |
| c1cn(Cc2ccc(-c3ccsc3)nc2)cn1 | 26 | < 10 | < 10 | – | – | – |
